In ChEMBL document CHEMBL3804783, “Identification of a Small Molecule Cyclophilin D Inhibitor for Rescuing Aβ-Mediated Mitochondrial Dysfunction” (ACS Med Chem Lett, 2016):

Key:
SK-N-SH [1] = assay: Effect on ATP level in human SK-N-SH cells at 10 to 20 uM after 48 hrs by bioluminescence analysis; type: ADME, cell-based
Procedure, shortened: (§1)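 SK-N-SH cells given 5 μM oligomeric Aβ1–42 together with 10 or 20 μM inhibitor, 1 μM CsA, or vehicle. Controls were Aβ alone and cells without Aβ. After 48 h, ATP level or CcO enzymatic activity measured in cell lysates.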

[2] = Effect on mouse brain cortical mitochondrial swelling at 10 to 100 uM incubated for 5 mins by spectrophotometric analysis; type: ADME, Mitochondria
Procedure, shortened: (§2)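 Cortical mitochondria isolated from mice (100 μg) kept on ice for 5 min with or without inhibitor. Swelling then triggered by adding 200 μM Ca2+ to the reaction buffer and compared with vehicle-treated mitochondria.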

SK-N-SH [3] = assay: Cytotoxicty against human SK-N-SH cells at 5 to 100 uM after 48 hrs by MTT assay; type: cell-based
Procedure, shortened: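 SK-N-SH cells exposed at 37 °C for 48 h to 0, 5, 10, 25, 50 or 100 μM inhibitor diluted in culture medium, with vehicle as 0. Survival and toxicity read by MTT reduction.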

[4] = target: Peptidyl-prolyl cis-trans isomerase F, mitochondrial (Mus musculus) (UniProt Q99KR7); assay: Inhibition of cyclophilin D in mouse brain cortical mitochondria assessed as suppression of calcium-induced mitochondrial swelling incubated for 5 mins by spectrophotometric analysis; procedure, shortened: as §2
Chain of Peptidyl-prolyl cis-trans isomerase F, mitochondrial (Mus musculus) (Q99KR7 whole entry): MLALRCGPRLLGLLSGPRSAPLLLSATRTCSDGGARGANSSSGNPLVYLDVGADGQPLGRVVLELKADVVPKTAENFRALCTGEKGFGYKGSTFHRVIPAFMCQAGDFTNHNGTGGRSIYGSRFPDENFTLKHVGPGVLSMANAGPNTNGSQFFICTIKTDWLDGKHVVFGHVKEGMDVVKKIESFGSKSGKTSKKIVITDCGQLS

SK-N-SH [5] = assay: Effect on cytochrome c oxidase activity in human SK-N-SH cells at 10 to 20 uM after 48 hrs by spectrophotometrical analysis; type: ADME, cell-based; procedure, shortened: as §1

SMILES: Cc1nc(-c2ccc(OCC(C)C)c(C#N)c2)sc1C(=O)Nc1ccc(S(N)(=O)=O)cc1
- Activity (SK-N-SH [1]): Non-toxic
- Activity [2]: Non-toxic
- Activity (SK-N-SH [3]): Non-toxic
- inhibition [4]: Dose-dependent effect
- Activity (SK-N-SH [5]): Non-toxic
